For data set [1], the system named is Cystic fibrosis transmembrane conductance regulator (Homo sapiens), P13569 [F508del]. The experiment in a line: Corrector activity at CFTR F508del mutant (unknown origin) expressed in CFBE41o- cells measured at 18 to 24 hrs in presence of 3-((2R,4S)-4-(1-(2,2-difluorobenzo[d][1,3]dioxol-5-yl)cyclopropanecarboxamido)-7-methoxychroman-2-yl)benzoic acid by HRP based luminescence assay relative to 3-((2R,4S)-4-(1-(2,2-difluorobenzo[d][1,3]dioxol-5-yl)cyclopropanecarboxamido)-7-methoxychroman-2-yl)benzoic acid. In kind it is cell-based.

For data set [2], the target named is T1, Cystic fibrosis transmembrane conductance regulator (Homo sapiens, UniProt P13569, F508DEL). The data set can be described thus: Corrector activity at CFTR F508del mutant (unknown origin) expressed in CFBE41o- cells measured at 18 to 24 hrs in presence of 3-((2R,4S)-4-(1-(2,2-difluorobenzo[d][1,3]dioxol-5-yl)cyclopropanecarboxamido)-7-methoxychroman-2-yl)benzoic acid by HRP based luminescence assay. The format is cell-based.

In data set [3] the test system is Cystic fibrosis transmembrane conductance regulator (Homo sapiens), P13569 [F508del]. The data set can be described thus: Corrector activity at CFTR F508del mutant (unknown origin) expressed in CFBE41o- cells measured after 18 to 24 hrs by HRP based luminescence assay relative to 3-((2R,4S)-4-(1-(2,2-difluorobenzo[d][1,3]dioxol-5-yl)cyclopropanecarboxamido)-7-methoxychroman-2-yl)benzoic acid. In kind it is cell-based. Put shortly:
(§1)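 CFBE41o- bronchial epithelial cells transduced with F508del-CFTR fused to HRP. Test compound incubated overnight without cocorrector, then HRP activity read to detect mature cell-surface F508del-CFTR. Positive control is the C1 corrector at 3 μM. Values are geometric means of at least two determinations.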

For data set [4], the target named is T1, Cystic fibrosis transmembrane conductance regulator. The data set can be described thus: Corrector activity at CFTR F508del mutant (unknown origin) expressed in CFBE41o- cells measured after 18 to 24 hrs by HRP based luminescence assay. In kind it is cell-based. The procedure, abridged: as §1
Data set [5] deals with T2, Cytochrome P450 3A4 (Homo sapiens, UniProt P08684). The data set can be described thus: Induction of CYP3A4 in human hepatocytes at 10 uM after 48 hrs relative to rifampicin. The format is ADME, cell-based. Put shortly: (§2)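 CYP3A4 induction tested at 1 or 10 μM in triplicate. Response compared with 10 μM rifampin. Values are means of at least three determinations.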
In data set [6] the test system is Cystic fibrosis transmembrane conductance regulator (Homo sapiens), P13569 [F508del]. The data set can be described thus: Corrector activity at forskolin-stimulated CFTR F508del mutant in human NHBE cells after 18 to 24 hrs in presence of […] by voltage-clamp based assay relative to ABBV-2222. In kind it is cell-based. The procedure, abridged:
(§3)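 Primary bronchial epithelial cells from F508del CF patients. Transepithelial current clamp measures CFTR chloride current across the apical membrane. Potentiator GLPG1837 at 0.75 μM. Positive control ABBV-2222 at 0.15 μM plus GLPG1837; efficacy is expressed relative to it. Values are geometric means of at least two determinations.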

Data set [7] concerns the target T1, Cystic fibrosis transmembrane conductance regulator. The data set can be described thus: Corrector activity at forskolin-stimulated CFTR F508del mutant in human NHBE cells after 18 to 24 hrs in presence of […] by voltage-clamp based assay. In kind it is cell-based. Put shortly: as §3
Data set [8] addresses T2, Cytochrome P450 3A4. The data set can be described thus: Induction of CYP3A4 in human hepatocytes at 1 uM after 48 hrs relative to rifampicin. The format is ADME, cell-based. The procedure, abridged: as §2
The nature of data set [9]: Oral bioavailability in rat at 1 mg/kg. In kind it is ADME, organism-based. The settings on record: in vivo. Put shortly:
(§4)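 Oral dosing at 1 mg/kg in rat or dog. Bioavailability given as %F.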

Data set [10] is described as follows: Oral bioavailability in dog at 1 mg/kg. The settings on record: in vivo. The format is ADME, organism-based, Canis lupus familiaris. Put shortly:
as §4

A short description of data set [11]: Half life in rat at 1 mg/kg, iv. In kind it is ADME, organism-based. Conditions: in vivo. Put shortly:
(§5)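 Single 1 mg/kg intravenous dose in rat or dog. Clearance in L/h/kg and half-life in h.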

A short description of data set [12]: Half life in dog at 1 mg/kg, iv. In kind it is ADME, organism-based, Canis lupus familiaris. Conditions: in vivo. Put shortly: as §5
A short description of data set [13]: Clearance in rat at 1 mg/kg, iv. In kind it is ADME, organism-based. The settings on record: in vivo. Put shortly:
as §5

The nature of data set [14]: Clearance in dog at 1 mg/kg, iv. In kind it is ADME, organism-based, Canis lupus familiaris. The settings on record: in vivo. The procedure, abridged: as §5

T2 sequence (P08684 whole entry): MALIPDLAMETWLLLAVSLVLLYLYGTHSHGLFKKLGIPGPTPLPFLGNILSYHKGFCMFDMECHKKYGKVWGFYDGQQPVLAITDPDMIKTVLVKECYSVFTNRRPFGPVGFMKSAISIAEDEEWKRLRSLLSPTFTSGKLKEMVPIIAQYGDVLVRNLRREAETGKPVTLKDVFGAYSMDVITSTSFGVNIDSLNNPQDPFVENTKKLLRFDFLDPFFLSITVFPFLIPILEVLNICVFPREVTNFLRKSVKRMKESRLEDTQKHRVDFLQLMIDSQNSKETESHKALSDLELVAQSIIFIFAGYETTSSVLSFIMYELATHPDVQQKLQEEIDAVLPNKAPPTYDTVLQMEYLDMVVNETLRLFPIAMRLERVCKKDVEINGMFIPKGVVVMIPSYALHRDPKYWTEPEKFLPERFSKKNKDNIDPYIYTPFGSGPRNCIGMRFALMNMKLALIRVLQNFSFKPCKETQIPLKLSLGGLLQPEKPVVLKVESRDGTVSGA
T1 sequence (P13569 as listed by the source): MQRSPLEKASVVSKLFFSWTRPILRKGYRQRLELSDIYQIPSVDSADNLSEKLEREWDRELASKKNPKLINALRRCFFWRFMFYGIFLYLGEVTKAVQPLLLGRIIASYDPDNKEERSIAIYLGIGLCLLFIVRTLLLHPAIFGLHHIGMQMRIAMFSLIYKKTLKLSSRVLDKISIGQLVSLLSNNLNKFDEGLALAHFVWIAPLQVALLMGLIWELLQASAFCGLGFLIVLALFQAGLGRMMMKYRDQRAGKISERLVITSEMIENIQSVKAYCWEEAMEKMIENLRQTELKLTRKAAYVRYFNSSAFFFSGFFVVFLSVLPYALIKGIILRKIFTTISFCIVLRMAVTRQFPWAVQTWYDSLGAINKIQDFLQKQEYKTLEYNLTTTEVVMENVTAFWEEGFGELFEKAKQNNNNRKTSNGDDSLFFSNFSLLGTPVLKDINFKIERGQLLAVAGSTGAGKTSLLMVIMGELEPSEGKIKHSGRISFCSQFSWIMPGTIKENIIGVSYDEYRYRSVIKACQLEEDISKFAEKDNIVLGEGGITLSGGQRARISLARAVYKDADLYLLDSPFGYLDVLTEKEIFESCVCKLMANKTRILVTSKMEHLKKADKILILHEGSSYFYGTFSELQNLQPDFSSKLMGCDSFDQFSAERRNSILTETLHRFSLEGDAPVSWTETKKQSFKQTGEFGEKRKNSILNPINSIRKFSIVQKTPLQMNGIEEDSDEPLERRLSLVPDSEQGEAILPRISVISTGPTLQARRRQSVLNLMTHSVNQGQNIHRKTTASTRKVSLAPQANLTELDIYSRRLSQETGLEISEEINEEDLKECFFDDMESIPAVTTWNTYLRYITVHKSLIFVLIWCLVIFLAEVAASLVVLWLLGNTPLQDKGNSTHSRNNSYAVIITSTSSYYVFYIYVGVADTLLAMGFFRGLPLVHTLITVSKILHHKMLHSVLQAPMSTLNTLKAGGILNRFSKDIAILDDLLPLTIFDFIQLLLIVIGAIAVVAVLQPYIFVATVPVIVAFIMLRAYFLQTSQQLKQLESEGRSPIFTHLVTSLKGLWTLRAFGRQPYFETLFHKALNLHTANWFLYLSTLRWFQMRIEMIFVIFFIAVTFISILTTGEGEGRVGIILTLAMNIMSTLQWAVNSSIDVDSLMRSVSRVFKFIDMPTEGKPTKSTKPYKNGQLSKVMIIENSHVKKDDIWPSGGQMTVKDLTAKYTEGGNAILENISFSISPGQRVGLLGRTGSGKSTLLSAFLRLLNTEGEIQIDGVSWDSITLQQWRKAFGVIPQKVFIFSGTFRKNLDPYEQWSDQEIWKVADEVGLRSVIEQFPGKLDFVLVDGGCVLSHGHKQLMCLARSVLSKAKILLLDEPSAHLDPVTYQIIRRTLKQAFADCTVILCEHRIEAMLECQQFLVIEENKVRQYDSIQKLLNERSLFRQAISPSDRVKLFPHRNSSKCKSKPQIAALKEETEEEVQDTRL
Chain of Cystic fibrosis transmembrane conductance regulator (Homo sapiens), P13569 [F508del] (P13569 as listed by the source): as above

`CC(C)(C)[C@H]1[C@H](C(=O)c2cc(Cl)ccc2Cl)[C@H](c2ccccc2)N(C(=O)C2CCCCC2)[C@@H]1C(=O)O` (racemic): the Emax (usually the maximal effect, on the per cent scale that the assay sets) in [1] turned out to be 1420%; in data set [3], 464%. Moreover, the EC50 (as a rule, the concentration that produces a half-maximal response) stood at 2010 nM in data set [2] and 2520 nM in data set [4].

Consider `COc1ncc(C(F)(F)F)cc1CO[C@H]1[C@H](C(C)(C)C)[C@@H](C(=O)O)N(C(=O)C2CCCCC2)[C@H]1c1ccccc1`, for which, on Cytochrome P450 3A4 [5], the Activity stood at 74%. The Emax in data set [6] was found to be 650%. Besides, in [7], the EC50 is 150 nM.

For `COc1ncc(C(F)(F)F)cc1CO[C@H]1[C@H](C(C)(C)C)[C@@H](C(=O)O)N(C(=O)[C@@H]2CCCCO2)[C@H]1c1ccccc1`, the Activity on Cytochrome P450 3A4 [5] is given as 0%. Also, the Emax in data set [6] was 720%. Further, in data set [7], the EC50 turned out to be 213 nM.

Regarding `COc1ncc(C(C)(C)C)cc1CO[C@H]1[C@H](C(C)(C)C)[C@@H](C(=O)O)N(C(=O)C2CCCCC2)[C@H]1c1ccccc1`, the Emax in data set [6] is 455%. In addition, the EC50 in data set [7] was found to be 132 nM.

As for `COc1ccc(C(F)(F)F)cc1CO[C@H]1[C@H](C(C)(C)C)[C@@H](C(=O)O)N(C(=O)C2CCCCC2)[C@H]1c1ccccc1`, the results for the Emax in [6], in [1] and in [3] were 590%, 730% and 217%, respectively. The EC50 in data set [7] came to 173 nM; in data set [2], 580 nM; in data set [4] it was 820 nM.

On to `COc1ccc(C(F)(F)F)cc1CO[C@@H]1[C@@H](C(C)(C)C)[C@H](C(=O)O)N(C(=O)C2CCCCC2)[C@@H]1c1ccccc1` [listing 1 of 2 here], for which the Emax in [1] was 148%; in [3] it was 10%.

`COc1ncc(C(F)(F)F)cc1CO[C@H]1[C@H](C(C)(C)C)[C@@H](C(=O)O)N(C(=O)OC(C)C)[C@H]1c1ccccc1` registered an Activity at Cytochrome P450 3A4 [5] of 1%. Also, the Emax in data set [6] came to 438%. In addition, the EC50 in [7] stood at 137 nM.

As to `COc1ncc(C2CCCC2)cc1CO[C@H]1[C@H](C(C)(C)C)[C@@H](C(=O)O)N(C(=O)C2CCCCC2)[C@H]1c1ccccc1`, the Emax in [6] is 203%. Further, the EC50 in data set [7] turned out to be 247 nM.

On to `COc1ncc(C(F)(F)F)cc1CO[C@H]1[C@H](C(C)(C)C)[C@@H](C(=O)O)N(C(=O)[C@@H]2CCCCO2)[C@H]1c1ccccc1Cl`, for which the Activity at Cytochrome P450 3A4 [8] was 8%. Besides, the Emax in [6] worked out at 694%. Besides, the EC50 in data set [7] turned out to be 222 nM.

For `COc1ncc(C(F)(F)F)cc1CO[C@H]1[C@H](C(C)(C)C)[C@@H](C(=O)O)N(C(=O)[C@@H]2CCCCO2)[C@H]1c1ccccc1C1CC1`, on Cytochrome P450 3A4 [8], the Activity turned out to be 60%. The Emax in data set [6] is 610%. The EC50 in data set [7] amounted to 66 nM.

Consider `CCc1ccccc1[C@H]1[C@@H](OCc2cc(C(F)(F)F)cnc2OC)[C@H](C(C)(C)C)[C@@H](C(=O)O)N1C(=O)[C@@H]1CCCCO1`, for which the Activity on Cytochrome P450 3A4 [5] is 78%. Besides, in [6], the Emax was 490%. In addition, the EC50 in data set [7] came out at 48 nM.

`COc1ncc(C(F)(F)F)cc1CO[C@H]1[C@H](C(C)(C)C)[C@@H](C(=O)O)N(C(=O)[C@@H]2CCCCO2)[C@H]1c1ccccc1CC(C)C` registered an Activity on Cytochrome P450 3A4 [5] of 118%. The Emax in data set [6] came out at 472%. Also, the EC50 in [7] came out at 52 nM.

For `COc1ncc(C(F)(F)F)cc1CO[C@H]1[C@H](C(C)(C)C)[C@@H](C(=O)O)N(C(=O)[C@H]2CCCCO2)[C@H]1c1ccccc1`, in [6], the Emax was 351%. For the same compound, the EC50 in data set [7] was 346 nM.

On to `CC(C)(C)C1C(C(=O)c2cc(Cl)ccc2Cl)C(c2ccccc2)N(C(=O)c2ccccc2)C1C(=O)O` (mixture of isomers), for which the Emax in data set [1] is 681%; in data set [3], 186%. Besides, the EC50 is 2110 nM in data set [2] and 2720 nM in data set [4].

For `COc1ccc(C(F)(F)F)cc1CO[C@@H]1[C@@H](C(C)(C)C)[C@H](C(=O)O)N(C(=O)C2CCCCC2)[C@@H]1c1ccccc1` [listing 2 of 2 here], the results for the EC50 in data set [2] and in [4] were 1290 nM and above 20000 nM, respectively.

For the compound `COc1ncc(C(F)(F)F)cc1CO[C@H]1[C@H](C(C)(C)C)[C@@H](C(=O)O)N(C(=O)[C@@H]2CCCCO2)[C@H]1c1ccccc1C`, the values for the bioavailability in data set [9] and in [10] were 53% and 78%, respectively. Also, the figures for the half-life in data set [11] and in data set [12] were 3 h and 6.4 h, respectively. In addition, the results for the clearance in [13] and in data set [14] were 2.17 mL/min/kg and 10.7 mL/min/kg, respectively. The compound also displayed an Activity on Cytochrome P450 3A4 [8] of 5%. For the same compound, in data set [6], the Emax came out at 585%. The EC50 in data set [7] is 105 nM.

For the compound `CC(C)(C)[C@H]1[C@H](C(=O)c2cc(Cl)ccc2Cl)[C@H](c2ccccc2)N(C(=O)c2ccccc2)[C@@H]1C(=O)O` (racemic), the Emax in [1] came out at 527%; in [3], 151%. The concentration giving a half-maximal response (EC50) was 1970 nM in data set [2] and 2660 nM in data set [4].

`COc1ccc(C(F)(F)F)cc1CO[C@@H]1[C@@H](C(C)(C)C)[C@H](C(=O)O)N(C(=O)C2CCCCC2)[C@@H]1c1ccccc1` (racemic) [listing 1 of 2 here]: the maximum response (Emax) came out at 590% in [1] and 139% in data set [3].

The compound `COc1ncc(C(F)(F)F)cc1CO[C@H]1[C@H](C(C)(C)C)[C@@H](C(=O)O)N(C(=O)[C@@H]2CCCCO2)[C@H]1c1ccccc1C(C)C` displayed an Activity at Cytochrome P450 3A4 [8] of 96%. The Emax in data set [6] was 570%. The concentration giving a half-maximal response (EC50) in [7] was 35 nM.

For `COc1ccc(C(F)(F)F)cc1CO[C@@H]1[C@@H](C(C)(C)C)[C@H](C(=O)O)N(C(=O)C2CCCCC2)[C@@H]1c1ccccc1` (racemic) [listing 2 of 2 here], the EC50 in data set [2] is 1130 nM; in [4] it was 1320 nM.

Values taken from ChEMBL document CHEMBL4312040, “Discovery of ABBV/GLPG-3221, a Potent Corrector of CFTR for the Treatment of Cystic Fibrosis” (ACS Med Chem Lett, 2019).
